# Screening data: PubChem BioAssay, several laboratories
# This is a sample that favours compounds with a hit; in the whole collection about 0.85% have one here.
# OXTR potentiator: potentiators of human oxytocin receptor. P30559. CHO-OTR cells, Fluo-8 calcium fluorescence, potentiator mode; 0% = oxytocin EC15, 100% = EC100. activation, % at 3 µM. 0.061% of 320,000 active. AID 2445;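 active = activation above that plate's cutoff, the mean activation of tested compounds plus 3 SD, cut at about 6.6% in these data, passing the limit was not always enough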;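 also: 100% uses oxytocin at 75 nM as the full agonist control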
# Target sequence (P30559 whole entry, looked up): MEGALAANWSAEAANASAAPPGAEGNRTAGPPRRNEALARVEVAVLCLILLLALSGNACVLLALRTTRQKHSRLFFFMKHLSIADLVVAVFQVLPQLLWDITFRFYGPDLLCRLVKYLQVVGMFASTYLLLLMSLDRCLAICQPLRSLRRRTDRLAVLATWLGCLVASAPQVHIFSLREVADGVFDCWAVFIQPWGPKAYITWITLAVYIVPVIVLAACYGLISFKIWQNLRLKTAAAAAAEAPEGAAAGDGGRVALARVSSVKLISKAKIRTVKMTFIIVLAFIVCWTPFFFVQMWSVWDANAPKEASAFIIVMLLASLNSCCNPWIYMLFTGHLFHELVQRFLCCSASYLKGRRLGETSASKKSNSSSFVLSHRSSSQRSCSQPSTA
#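 Material: human OTR in CHO cells. Compound: 3.0 µM, one dose. Timing: compound 6 min at room temperature before oxytocin, 100 s read. Evaluation: % activation of max/min ratio relative to oxytocin controls. Replication: single well per compound, singlicate. Signal: Fluo-8 calcium dye fluorescence.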
# V1R ag counter: counter-screen for oxytocin receptor agonists: human V1a receptor agonists; AID 2797; activation, % at 3 µM; CHO-V1R cells, Fluo-8 calcium fluorescence, agonist mode; 0% DMSO, 100% 3 nM vasopressin; P37288; 0.25% of 320,000 active;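 active = activation above the mean activation of all tested compounds plus 3 SD, per screening run, cut at about 20% in these data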;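 also: signal is peak over basal fluorescence ratio across a 100 second FLIPR read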
# TRPML3 agonist: agonists of human TRPML3 channel. Q8TDD5. HEK293 TRPML3-YFP, Fluo-8 calcium fluorescence; 100% = the carbachol control signal. activation, % at 3 µM. 0.29% of 220,000 active. AID 1448;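 active = activation above its plate's cutoff, the mean activation of the plate's test wells plus 3 SD, cut at about 12% in these data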;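 also: 0% = DMSO only wells and 100% = carbachol wells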
#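 Test system: TRPML3-YFP stable HEK293 cells. Doses: single point at 3 µM. Incubation: dye loading 1 h 37 °C then 30 min ambient, 125 s read. Signal: Fluo-8 calcium dye fluorescence, ex 470-495, em 515-575 nm. Measure: percent activation from peak-to-basal fluorescence ratio, scaled between DMSO and carbachol.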
# OXTR agonist: agonists of human oxytocin receptor; 0.32% of 320,000 active; P30559; activation, % at 3 µM; CHO-OTR cells, Fluo-8 calcium fluorescence; normalized: DMSO 0%, oxytocin 100%;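 active = activation above the mean of all tested compounds plus 3 SD, cutoff set per screening run, cut at about 20% in these data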;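 also: peak over basal fluorescence ratio from a 100 s FLIPR kinetic read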
# TRPN1 ag: activates the zebrafish TRPN1 channel; HEK293 zebrafish TRPN1-YFP, Fluo-8 calcium fluorescence; 100% = response to 87 µM carbachol; activation, % at 3 µM; 0.18% of 220,000 active; AID 1424;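 active = activation above its plate's cutoff, the mean activation of test wells on that plate plus 3 SD, cut at about 19% in these data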;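 also: 0% = DMSO alone and 100% = 87 µM carbachol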
#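 Material – zebrafish TRPN1-YFP in HEK293 cells · Doses – 3 µM single point · Schedule – dye 1 h 37 °C plus 30 min RT · Signal – Fluo-8 calcium fluorescence, excitation 470-495 nm, emission 515-575 nm · Read-out – % activation versus carbachol response · Control set – carbachol high, DMSO low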
# CRFBP-R2 agonist: CRF-BP/CRF-R2 complex agonism; HEK293 CRF-R2/CRF-BP, calcium dye fluorescence (FLIPR); percent of saturating CRF peptide response; 0.46% of 350,000 active; AID 588473; activation, % at 13.2 µM;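 active = activation of at least 50%, plus an integration ratio under a set limit after plate pattern correction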;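 also: plate controls were neutral control wells without compound for no effect and CRF at EC100 for full effect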
# * marks the source's active call; other numbers are inactive results; · = no result shown.
SMILES,OXTR potentiator,V1R ag counter,TRPML3 agonist,OXTR agonist,TRPN1 ag,CRFBP-R2 agonist
Cc1ccccc1N1C(=O)NC(=O)/C(=C/c2ccc(N3CCOCC3)o2)C1=O,-12.5,6.4,2.8,6.8,4.9,29.2
O=C1NC(=O)C(=Cc2coc3ccccc3c2=O)C(=O)N1,-3.5,0.8,1.5,-0.9,1.1,71.3*
Cc1cc(/C=C2\C(=O)NC(=O)N(C)C2=O)c(C)n1-c1ccc2c(c1)OCO2,-14.0,-0.1,1.1,0.0,-0.2,-0.7
c1ccc(-c2cc(-c3ccccc3)[n+](-c3ccccc3)c(-c3ccccc3)c2)cc1,-26.2,2.4,-0.8,1.6,7.0,20.5
C[C@@H]1CN([C@H](C)CO)C(=O)CCCn2nncc2CO[C@@H]1CN(C)C(=O)Oc1cccc2ccccc12,·,·,·,·,·,-0.2
CC1(C)OC(c2ccccc2)=C/C(=C/C=C2C(=O)NC(=S)NC2=O)O1,-8.8,5.6,4.0,9.7,8.6,144.4*
CN1C(=O)C(=Cc2ccc(N3CCCCCC3)o2)C(=O)N(C)C1=S,-3.8,19.6,6.5,12.5,10.7,99.1*
Cc1ccc(-c2cc(-c3ccccc3)cc(-c3ccccc3)[n+]2-c2ccccc2)cc1,-12.4,1.9,·,8.9,·,65.6*
CC(C)(C)c1cc(C=C(C#N)C#N)cc(C(C)(C)C)c1O,-5.9,10.0,·,6.9,·,53.4*
Nc1ccc2ccc3cccc[n+]3c2c1,-16.2,92.4*,·,38.2*,·,163.0*
O=C1NC(=O)C(=C/C=C/c2coc3ccc(Br)cc3c2=O)C(=O)N1,-22.8,17.2,5.6,39.6*,11.0,·
O=C1NC(=O)C(=Cc2csc3ccccc23)C(=O)N1,-16.3,0.6,-0.1,24.0*,2.3,2.0
C[C@@H](N)Cc1cnc[nH]1,-7.1,-0.2,·,0.1,·,-0.8
CC(C)(C)P(=O)(c1ccncc1)N1CCCC1 (stereo not drawn),-4.8,0.6,1.2,0.1,-1.1,-0.6
COC(=O)C1=C(c2ccccc2OCc2ccccc2)C[C@@H]2CC[C@H]1N2C(=O)NCCN1CCOCC1,0.3,-0.9,·,0.5,·,0.8
Nc1ccc2nonc2c1[N+](=O)[O-],-8.6,15.2,5.5,17.2,4.6,70.1*
C=CCN1C(=O)NC(=O)/C(=C/c2ccoc2)C1=O,-5.9,12.3,2.7,9.2,7.2,21.2
CN1C2CCC1CC(OC(=O)c1ccc(Cl)cc1)(C(=O)O)C2 (stereo not drawn),-14.4,-0.2,-0.2,0.2,0.5,4.7
CCOC(=O)c1c(/N=C/C2C(=O)NC(=S)NC2=O)sc2c1CCC2,-1.0,4.1,2.3,4.1,4.1,97.8*
O=C1NC(=S)NC(=O)C1=Cc1c(Cl)cccc1Cl,·,·,·,·,·,1.4
COc1ccccc1C(=O)Nc1ccc2c(c1)CC1(C(=O)N(C)C(=O)N(C)C1=O)C1CCCN21 (stereo not drawn),-2.6,-0.1,·,-0.2,·,181.6*
CN1C(=O)C(=Cc2sc(=O)n(-c3ccccc3)c2N2CCCCC2)C(=O)N(C)C1=O,·,·,9.1,·,29.1*,30.8
N#CC(C#N)=Cc1ccc(O)c(O)c1,-2.2,1.0,·,-0.5,·,9.2
CN1/C(=C\C=C2C(=O)NC(=S)NC2=O)C(C)(C)c2ccccc21,·,·,31.5*,·,57.4*,214.8*
O=C1NC(=O)N(c2ccc3c(c2)OCO3)C(=O)/C1=C\c1ccc(N2CCCCC2)o1,-8.0,11.9,0.8,8.6,0.6,73.4*
SMILES,OXTR potentiator,V1R ag counter,TRPML3 agonist,OXTR agonist,TRPN1 ag,CRFBP-R2 agonist
CC(=O)Nc1ccc(S(=O)(=O)N2Cc3cnnn3-c3ccccc3C2C#N)cc1 (stereo not drawn),·,·,·,·,·,-0.8
CC(C(=O)Nc1ccc(Br)cc1C(=O)c1ccccc1)N1CCCCC1 (stereo not drawn),11.9*,-1.2,-0.8,-2.0,-1.2,-1.5
CCCCCc1nc2c(c(=O)c3ccccc3n2C)c(=O)n1C1CCCCCC1,-8.6,0.4,0.0,3.3,-0.5,218.8*
CN1CN(c2ccccc2)C2(CCN(CCCSc3ccccc3NC(=O)/C=C/c3ccccc3)CC2)C1=O,·,·,·,·,·,94.7*
CN(C)c1ccc(-[n+]2c(-c3ccccc3)cc(-c3ccccc3)cc2-c2ccccc2)cc1,·,·,1.9,·,6.1,1.2
COC(=O)C1=C(c2ccc(OC)c(OC)c2)C[C@@H]2CC[C@H]1N2C(=O)NCCOc1ccccc1Cl,-4.4,-0.5,·,-1.6,·,-0.6
Cn1cc(C=C2C(=O)NC(=O)NC2=O)c2ccccc21,-6.6,1.6,·,0.3,·,59.1*
Cc1ccccc1N1C(=O)NC(=O)/C(=C\c2cc(Br)c(N3CCOCC3)o2)C1=O,-5.3,1.7,1.7,2.2,2.5,112.7*
CC(C)CN1CCN(Cc2c(F)cccc2Cl)CC1CCO (stereo not drawn),-5.5,-0.9,0.5,3.8,-1.1,-0.7
Cn1cnc([N+](=O)[O-])c1Sc1ccc([N+](=O)[O-])cc1,-10.3,4.4,0.9,3.0,2.5,2.6
N=C1c2ccccc2CN1c1cccc([N+](=O)[O-])c1,-6.4,-0.6,0.4,0.0,0.8,0.8
Cc1ccc(-c2cc(-c3ccc(C)cc3)[n+](-c3ccccc3)c(-c3ccc(C)cc3)c2)cc1,-15.1,9.3,·,12.0,·,60.3*
Cc1cc2c(C(F)(F)F)cc(=O)oc2c2c1NCCC2,-1.0,8.8,1.9,4.5,2.3,178.4*
C/C=C1/CN2C3CC1C(CO)(C(=O)OC)C2Cc1c3n(C)c2ccccc12 (stereo not drawn),-4.1,-0.2,·,0.2,·,-2.0
O=[N+]([O-])c1oc2ccc3ccccc3c2c1CCO,·,·,·,·,·,-2.5
CCOC(=O)c1c(/N=C/C2C(=O)NC(=S)NC2=O)sc(C)c1C,-15.4,-0.2,0.4,-1.0,0.6,·
O=c1[nH]c(=O)n(-c2ccc(F)cc2)c(O)c1/C=C1\C=Nc2ccccc21,-2.0,2.1,·,2.6,·,102.1*
c1cc2c(cc1[C@H]1OCC3C1CO[C@@H]3c1ccc3c(c1)OCO3)OCO2 (stereo partly drawn),-10.5,2.9,·,-0.1,·,1.5
O=c1cc(C(F)(F)F)c2cc3c4c(c2o1)CCCN4CCC3,-18.0,152.2*,7.9,168.9*,11.1,173.2*
Cn1nnc(CC[N+](C)(C)C)n1,-1.3,1.7,-0.4,0.5,1.3,1.5
O=C1NC(=S)NC(=O)C1=Cc1cccc2cc3ccccc3cc12,·,·,-0.3,·,1.6,1.1
COc1ccc(CC(C)Nc2cccc(F)c2)cc1 (stereo not drawn),-11.1,-1.2,·,-2.1,·,-0.5
CCCNC(=O)N1CCC2(CC1)OCCO2,-3.4,0.8,0.6,0.1,1.2,-2.9
Nc1cccc2c1Cc1cc([N+](=O)[O-])ccc1-2,·,·,·,·,·,61.5*
CN(C)C(=O)Oc1ccc2c(c1)O/C(=C\c1cccc([N+](=O)[O-])c1)C2=O,-2.4,1.2,·,0.1,·,-1.9
